Measurements: ChEMBL document CHEMBL4387703, “Lead optimization and biological evaluation of fragment-based cN-II inhibitors” (Eur J Med Chem, 2019)

Key:
Settings in all cases: Homo sapiens
[1] = compound: O=C(Nc1ncnc2c1ncn2CP(=O)(O)O)c1cccc(-c2ccccc2)c1; test: Mixed type inhibition of recombinant cN-II (unknown origin) assessed as substrate Kcat using varying level of IMP as substrate by HPLC method based Lineweaver-Burk plot analysis
In short: (§1)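 Enzyme, alone or with compound, was mixed with IMP (0.2 to 3 mM) under stirring at 37 °C in imidazole pH 6.5/NaCl/MgCl2 buffer. Samples were taken every 7 s and quenched with 10% perchloric acid. IMP and inosine were quantified by SAX HPLC in 10 mM ammonium phosphate pH 5.5. Data were fitted to competitive, non-competitive, uncompetitive or mixed inhibition equations.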

[2] = compound: O=C(Nc1ncnc2c1ncn2CP(=O)(O)O)c1cccc(-c2ccccc2)c1; test: Uncompetitive inhibition of recombinant cN-II (unknown origin) assessed as substrate Kcat using varying level of IMP as substrate by HPLC method based Lineweaver-Burk plot analysis; in short: as §1
[3] = compound: O=C(Nc1ncnc2c1ncn2CP(=O)(O)O)c1cccc(-c2ccccc2)c1; test: Competitive inhibition of recombinant cN-II (unknown origin) using varying level of IMP as substrate assessed as substrate Km by HPLC method based Lineweaver-Burk plot analysis; in short: as §1
[4] = compound: O=C(Nc1ncnc2c1ncn2CP(=O)(O)O)c1cccc(-c2ccccc2)c1; test: Uncompetitive inhibition of recombinant cN-II (unknown origin) assessed as substrate Km using varying level of IMP as substrate by HPLC method based Lineweaver-Burk plot analysis; in short: as §1
[5] = compound: O=C(Nc1ncnc2c1ncn2CP(=O)(O)O)c1cccc(-c2ccccc2)c1; test: Noncompetitive inhibition of recombinant cN-II (unknown origin) assessed as substrate Kcat using varying level of IMP as substrate by HPLC method based Lineweaver-Burk plot analysis; in short: as §1
[6] = compound: O=C(Nc1ncnc2c1ncn2CP(=O)(O)O)c1cccc(-c2ccccc2)c1; test: Noncompetitive inhibition of recombinant cN-II (unknown origin) assessed as substrate Km using varying level of IMP as substrate by HPLC method based Lineweaver-Burk plot analysis; in short: as §1
[7] = compound: O=C(Nc1ncnc2c1ncn2CP(=O)(O)O)c1cccc(-c2ccccc2)c1; test: Competitive inhibition of recombinant cN-II (unknown origin) using varying level of IMP as substrate assessed as substrate Kcat by HPLC method based Lineweaver-Burk plot analysis; in short: as §1
[8] = compound: O=C(Nc1ncnc2c1ncn2CP(=O)(O)O)c1cccc(-c2ccccc2)c1; test: Mixed type inhibition of recombinant cN-II (unknown origin) assessed as substrate Km using varying level of IMP as substrate by HPLC method based Lineweaver-Burk plot analysis; in short: as §1

B1: 5'-nucleotidase (Homo sapiens), P21589 (protein)
chain: MCPRAARAPATLLLALGAVLWPAAGAWELTILHTNDVHSRLEQTSEDSSKCVNASRCMGGVARLFTKVQQIRRAEPNVLLLDAGDQYQGTIWFTVYKGAEVAHFMNALRYDAMALGNHEFDNGVEGLIEPLLKEAKFPILSANIKAKGPLASQISGLYLPYKVLPVGDEVVGIVGYTSKETPFLSNPGTNLVFEDEITALQPEVDKLKTLNVNKIIALGHSGFEMDKLIAQKVRGVDVVVGGHSNTFLYTGNPPSKEVPAGKYPFIVTSDDGRKVPVVQAYAFGKYLGYLKIEFDERGNVISSHGNPILLNSSIPEDPSIKADINKWRIKLDNYSTQELGKTIVYLDGSSQSCRFRECNMGNLICDAMINNNLRHTDEMFWNHVSMCILNGGGIRSPIDERNNGTITWENLAAVLPFGGTFDLVQLKGSTLKKAFEHSVHRYGQSTGEFLQVGGIHVVYDLSRKPGDRVVKLDVLCTKCRVPSYDPLKMDEVYKVILPNFLANGGDGFQMIKDELLRHDSGDQDINVVSTYISKMKVIYPAVEGRIKFSTGSHCHGSFSLIFLSLWAVIFVLYQ
B1 was tested, and the kcat [1] was 49.9 s⁻¹, the kcat [2] was 54.1 s⁻¹ and the Km [3] was 1070 µM. For the same protein, the Km [4] was 1360 µM, the kcat [5] was 53.1 s⁻¹ and the Km [6] was 1260 µM. The kcat [7] was 49.9 s⁻¹ and the Km [8] was 1070 µM.
